Test results reported in ChEMBL document CHEMBL4765395, “Design, diversity-oriented synthesis and biological evaluation of novel heterocycle derivatives as non-nucleoside HBV capsid protein inhibitors” (Eur J Med Chem, 2020).
The source made the active and inactive calls. The rule behind the calls is not given here.

Columns and labels:
[1] = Selectivity index, ratio of CC50 for human HepG2.2.15 cells to IC50 for antiviral activity against HBV infected in human HepG2.2.15 cells assessed as reduction in HBeAg secretion; type: toxicity, cell-based; conditions: read-out: Ratio CC50/IC50
[2] = tested on: Hepatitis B virus; assay: Antiviral activity against HBV infected in human HepG2.2.15 cells assessed as […] at 100 uM incubated for 4 days prior to compound washout followed by compound addition and measured after 4 days by fluorogenic probe based RT-qPCR analysis relative to control; type: functional; conditions: for inhibition at 100 µM: HepG2.2.15, 192 h, time 8 day; for inhibition: time 8.0 day
[3] = Cytotoxicity against human HepG2.2.15 cells assessed as reduction in cell viability incubated for 4 days prior to compound washout followed by compound addition and measured after 4 days by CCK8 assay; type: cell-based, HepG2 2.2.15; conditions: time 8 day
Method in brief: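 Cytotoxicity in HepG2.2.15 cells was measured with five doses (100, 20, 4, 0.8, 0.16 µM) over 8 days, with medium changed on day 4. CCK-8 (10%) was added 0.5 h before the end, OD was read at 450/630 nm, and CC50 is the concentration killing 50% of cells against untreated controls.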

[4] = tested on: Hepatitis B virus; assay: Binding affinity to recombinant HBV capsid protein assessed as response value at 6.6 uM by surface plasmon resonance analysis (reference value: 11.31)
Method in brief: (§1)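 Recombinant HBV capsid protein purified and amine-coupled to a CM5 sensor chip. Six doses of test compound run with running buffer containing 5% DMSO, plus eight solvent-calibration solutions and 50% DMSO solution. Samples centrifuged 15 min before loading. PBS and NaAc-HAc buffers used. Binding read as SPR response.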

[5] = tested on: Hepatitis B virus; assay: Binding affinity to recombinant HBV capsid protein assessed as response value at 9.9 uM by surface plasmon resonance analysis (reference value: 11.31); method in brief: as §1
[6] = Selectivity index, ratio of CC50 for human HepG2.2.15 cells to IC50 for antiviral activity against HBV infected in human HepG2.2.15 cells assessed as reduction in HBsAg secretion; type: toxicity, cell-based; conditions: read-out: Ratio CC50/IC50
[7] = tested on: Hepatitis B virus; assay: Antiviral activity against HBV infected in human HepG2.2.15 cells assessed as reduction in HBeAg secretion incubated for 4 days prior to compound washout followed by compound addition and measured after 4 days by ELISA; type: functional, organism-based
Method in brief: (§2)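 Five doses (100, 20, 4, 0.8, 0.16 µM) were added in triplicate to HepG2.2.15 cultures for 8 days, with fresh medium on day 4 and untreated controls. Day-8 supernatants were assayed for HBsAg and HBeAg by ELISA kit with absorbance read-out. IC50 is the concentration giving 50% inhibition of antigen secretion.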

[8] = tested on: Hepatitis B virus; assay: Binding affinity to recombinant HBV capsid protein assessed as response value at 22.2 uM by surface plasmon resonance analysis (reference value: 11.31); method in brief: as §1
[9] = tested on: Hepatitis B virus; assay: Antiviral activity against HBV infected in human HepG2.2.15 cells assessed as reduction in HBsAg secretion incubated for 4 days prior to compound washout followed by compound addition and measured after 4 days by ELISA; type: functional, organism-based; method in brief: as §2
[10] = tested on: Hepatitis B virus; assay: (§3) Binding affinity to recombinant HBV capsid protein by surface plasmon resonance analysis; method in brief: as §1
[11] = as §3; set-up: species or system Hepatitis B virus; method in brief: as §1
[12] = tested on: HepG2 2.2.15; assay: Cytotoxicity against human HepG2.2.15 cells assessed as reduction in cell viability at 100 uM incubated for 4 days prior to compound washout followed by compound addition and measured after 4 days by CCK8 assay relative to control; type: cell-based; conditions: hepg2 2.2.15, 192 h, time 8 day
Method in brief: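 Three wells of 4000 HepG2.2.15 cells per well received a single 100 µM concentration for 8 days, with medium replaced on day 4. CCK-8 (10%) was added 0.5 h before the end, and OD was read at 450 and 630 nm. Percent cell death was calculated against untreated cells.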

[13] = Selectivity index, ratio of CC50 for human HepG2.2.15 cells to IC50 for antiviral activity against HBV infected in human HepG2.2.15 cells assessed as reduction in intracellular viral DNA level; type: toxicity, cell-based; conditions: read-out: Ratio CC50/IC50
[14] = tested on: Hepatitis B virus; assay: Antiviral activity against HBV infected in human HepG2.2.15 cells assessed as […] incubated for 4 days prior to compound washout followed by compound addition and measured after 4 days by fluorogenic probe based RT-qPCR analysis; type: functional, organism-based
[15] = tested on: Hepatitis B virus; assay: Binding affinity to recombinant HBV capsid protein assessed as response value at 14.8 uM by surface plasmon resonance analysis (reference value: 11.31); method in brief: as §1
[16] = tested on: Hepatitis B virus; assay: Antiviral activity against HBV infected in human HepG2.2.15 cells assessed as reduction in intracellular viral DNA level at 50 uM incubated for 4 days prior to compound washout followed by compound addition and measured after 4 days by fluorogenic probe based RT-qPCR analysis relative to control; type: functional; conditions: for inhibition at 50 µM: HepG2.2.15, 192 h, time 8 day
[17] = tested on: HepG2 2.2.15; assay: Cytotoxicity against human HepG2.2.15 cells assessed as reduction in cell viability at 50 uM incubated for 4 days prior to compound washout followed by compound addition and measured after 4 days by CCK8 assay relative to control; type: cell-based; conditions: hepg2 2.2.15, 192 h, time 8 day
[18] = tested on: Hepatitis B virus; assay: Antiviral activity against HBV infected in human HepG2.2.15 cells assessed as reduction in intracellular viral DNA level at 20 uM incubated for 4 days prior to compound washout followed by compound addition and measured after 4 days by fluorogenic probe based RT-qPCR analysis relative to control; type: functional; conditions: for inhibition at 20 µM: HepG2.2.15, 192 h, time 8 day; for inhibition: time 8.0 day
[19] = tested on: HepG2 2.2.15; assay: Cytotoxicity against human HepG2.2.15 cells assessed as reduction in cell viability at 20 uM incubated for 4 days prior to compound washout followed by compound addition and measured after 4 days by CCK8 assay relative to control; type: cell-based; conditions: hepg2 2.2.15, 192 h, time 8 day

SMILES: CC(C)Cc1sc(-c2nccs2)nc1C(=O)Nc1ccc(F)cc1
- selectivity ratio [1]: < 0.8
- inhibition at 100 µM [2]: 89.8%
- CC50 at 192 h [3]: 80.8 µM
- Activity [4]: 15.4 RU
- Activity [5]: 18.8 RU
- selectivity ratio [6]: < 0.8
- IC50 [7]: > 100 µM
- Activity [8]: 26.4 RU
- IC50 [9]: > 100 µM
- Activity [10]: Dose-dependent effect
- Kd [11]: 60 µM
- Activity [12]: Non-Toxic
- selectivity ratio [13]: 36.7
- IC50 [14]: 2.2 µM
- Activity [15]: 20.6 RU

SMILES: O=C(NCc1ccc(F)cc1)c1ccc(-c2ccccc2)nc1-c1ccccc1
- inhibition ([16]; time 8.0 day): inactive
- Activity [17]: 4.4%

SMILES: CCNc1nn(-c2cccc(F)c2)cc1C(=O)OCC
- inhibition at 100 µM [2]: 39.9%
- Activity [12]: 10.9%

SMILES: CC(C)Cc1nc(-c2ccncc2)sc1C(=O)NCc1ccc(F)cc1
- selectivity ratio [1]: > 1.6
- inhibition at 20 µM [18]: 57.8%
- CC50 at 192 h [3]: > 100 µM
- selectivity ratio [6]: > 26.3
- IC50 [7]: 62.3 µM
- IC50 [9]: 3.8 µM
- Activity [19]: 35.8%
- selectivity ratio [13]: > 2.5
- IC50 [14]: 40.5 µM

SMILES: CC(C)Cc1nc(-c2ccsc2)sc1C(=O)NCc1ccc(F)cc1
- inhibition [18]: inactive
- Activity [19]: 6.7%

SMILES: CC(C)Cc1nc(-c2cccs2)sc1C(=O)NCc1ccc(F)cc1
- inhibition [18]: inactive
- Activity [19]: 17.8%

SMILES: CCOC(=O)c1cn(-c2nccs2)nc1NCc1ccccc1
- inhibition [2]: inactive
- Activity [12]: 30.4%

SMILES: O=C(NCc1ccc(F)cc1Cl)c1cn(-c2nccs2)nc1NCc1ccccc1
- inhibition at 100 µM [2]: 41.6%
- Activity [12]: 29.2%

SMILES: CCOC(=O)c1cn(-c2cccc(F)c2)nc1NC
- inhibition [2]: inactive
- Activity [12]: 5.7%

SMILES: CC(C)Cc1nc(NS(=O)(=O)c2ccc(F)cc2)sc1C(=O)NCc1ccc(F)cc1
- inhibition [18]: inactive
- Activity [19]: 17.5%

SMILES: Cc1ccc(-c2nc(CC(C)C)c(C(=O)NCc3ccc(F)cc3)s2)s1
- inhibition [18]: inactive
- Activity [19]: Non-Toxic

SMILES: CCOC(=O)c1cnc(-c2cccc(F)c2)nc1CC(C)C
- inhibition at 50 µM [16]: 46.3%
- Activity [17]: Non-Toxic

SMILES: CC(C)Cc1nc(-c2cccc(F)c2)ncc1C(=O)O
- selectivity ratio [1]: > 10.3
- CC50 at 192 h [3]: > 100 µM
- IC50 [7]: 9.7 µM
- inhibition at 50 µM [16]: 54.2%
- IC50 [9]: > 100 µM
- Activity [17]: Non-Toxic
- selectivity ratio [13]: > 10.1
- IC50 [14]: 9.9 µM

SMILES: CC(C)Cc1nc(NC(=O)c2ccc(F)cc2)sc1C(=O)NCc1ccc(F)cc1
- inhibition at 20 µM [18]: 29.2%
- Activity [19]: 20.7%
